Laboratory results reported in ChEMBL document CHEMBL4304758, “Development of Peptide-Based Sirtuin Defatty-Acylase Inhibitors Identified by the Fluorescence Probe, SFP3, That Can Efficiently Measure Defatty-Acylase Activity of Sirtuin” (J Med Chem, 2019).
Counter-ions that a name gives are not always drawn. Calls of active or inactive are those of the source. The calls are words filed in the database; no cut-off is given here. Residues, ends and D or L forms follow the SMILES beside them. *: point of attachment. Phenylacetyl(4-E-phenylazo) = O=C(Cc1ccc(/N=N/c2ccccc2)cc1)*; X3 = CN(C)c1ccc(/N=N/c2ccc(CCC(=O)*)cc2)cc1; Tfa = O=C(C(F)(F)F)*

What was measured:
[1] = molecular target: NAD-dependent protein deacylase sirtuin-6 (Homo sapiens) (UniProt Q8N6T7); test: Inhibition of recombinant human N-terminal polyhis-tagged SIRT6 (1 to 355 residues) defatty-acylase activity expressed in Escherichia coli at 2 uM using SFP3 as substrate measured at 5 mins interval for 60 mins in presence of NAD+ by fluorescence assay relative to control
[2] = molecular target: T1, NAD-dependent protein deacetylase sirtuin-2 (Homo sapiens) (UniProt Q8IXJ6); test: Inhibition of recombinant human SIRT2 defatty-acylase activity at 2 uM using SFP3 as substrate measured at 5 mins interval for 60 mins in presence of NAD+ by fluorescence assay relative to control
T1 sequence (whole entry): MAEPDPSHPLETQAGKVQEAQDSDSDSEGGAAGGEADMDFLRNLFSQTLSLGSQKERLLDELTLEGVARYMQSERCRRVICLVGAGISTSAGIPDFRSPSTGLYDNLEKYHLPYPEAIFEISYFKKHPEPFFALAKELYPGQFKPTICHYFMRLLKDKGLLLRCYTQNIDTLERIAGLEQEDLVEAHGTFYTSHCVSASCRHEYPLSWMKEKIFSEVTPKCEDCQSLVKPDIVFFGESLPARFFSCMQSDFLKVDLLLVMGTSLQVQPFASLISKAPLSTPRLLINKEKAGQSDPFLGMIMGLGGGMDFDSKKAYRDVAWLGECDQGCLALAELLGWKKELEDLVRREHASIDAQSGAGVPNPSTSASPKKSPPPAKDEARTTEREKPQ

[3] = molecular target: T1, NAD-dependent protein deacetylase sirtuin-2 (Homo sapiens); test: Inhibition of recombinant human SIRT2 demyristoylase activity at 1 uM using p53(Myr)-AMC as substrate measured after 3 hrs in presence of NAD+ and trypsin by fluorescence assay relative to control
[4] = molecular target: T2, NAD-dependent protein deacetylase sirtuin-1 (Homo sapiens) (UniProt Q96EB6); test: Inhibition of recombinant human C-terminal His6-tagged SIRT1 (Met1 to Ser747 residues) defatty-acylase activity expressed in Escherichia coli at 2 uM using SFP3 as substrate measured at 5 mins interval for 60 mins in presence of NAD+ by fluorescence assay relative to control
T2 sequence (whole entry): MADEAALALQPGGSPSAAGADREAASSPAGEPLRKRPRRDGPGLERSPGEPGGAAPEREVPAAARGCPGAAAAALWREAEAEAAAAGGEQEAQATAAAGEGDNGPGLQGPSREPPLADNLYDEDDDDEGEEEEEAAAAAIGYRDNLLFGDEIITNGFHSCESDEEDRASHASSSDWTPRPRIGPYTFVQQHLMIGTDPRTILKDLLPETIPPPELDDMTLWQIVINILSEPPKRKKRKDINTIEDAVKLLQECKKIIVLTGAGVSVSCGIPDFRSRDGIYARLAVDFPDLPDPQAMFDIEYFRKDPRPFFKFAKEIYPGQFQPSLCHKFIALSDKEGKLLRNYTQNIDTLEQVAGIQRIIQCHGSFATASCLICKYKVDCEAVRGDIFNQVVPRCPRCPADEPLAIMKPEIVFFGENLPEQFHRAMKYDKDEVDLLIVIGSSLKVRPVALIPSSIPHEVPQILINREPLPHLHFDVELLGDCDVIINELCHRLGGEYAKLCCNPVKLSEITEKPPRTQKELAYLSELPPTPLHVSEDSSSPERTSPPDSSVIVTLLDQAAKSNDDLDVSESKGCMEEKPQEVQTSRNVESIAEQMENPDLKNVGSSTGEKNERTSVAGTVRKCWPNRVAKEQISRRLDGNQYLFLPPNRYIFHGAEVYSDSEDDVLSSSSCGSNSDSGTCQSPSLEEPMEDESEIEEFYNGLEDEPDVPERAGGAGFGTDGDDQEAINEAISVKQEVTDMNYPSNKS

[5] = molecular target: T3, NAD-dependent protein deacetylase sirtuin-3, mitochondrial (Homo sapiens) (UniProt Q9NTG7); test: Inhibition of recombinant human SIRT3 (118 to 399 residues) defatty-acylase activity expressed in Escherichia coli at 2 uM using SFP3 as substrate measured at 5 mins interval for 60 mins in presence of NAD+ by fluorescence assay relative to control
T3 sequence (whole entry): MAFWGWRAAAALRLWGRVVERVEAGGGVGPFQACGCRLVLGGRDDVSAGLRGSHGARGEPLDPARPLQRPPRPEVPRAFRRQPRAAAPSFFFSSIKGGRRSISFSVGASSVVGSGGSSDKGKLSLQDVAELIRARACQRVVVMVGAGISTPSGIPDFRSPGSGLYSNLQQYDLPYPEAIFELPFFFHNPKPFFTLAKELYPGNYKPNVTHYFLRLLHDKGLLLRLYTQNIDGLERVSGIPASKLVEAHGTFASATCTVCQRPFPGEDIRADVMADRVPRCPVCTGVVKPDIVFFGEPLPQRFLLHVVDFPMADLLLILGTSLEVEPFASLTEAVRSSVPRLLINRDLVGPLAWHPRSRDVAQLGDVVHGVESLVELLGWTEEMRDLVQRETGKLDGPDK
Method in brief: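 SIRT3 at 60 nM final with 2.5 μM SFP3 and 500 μM NAD⁺ in Tris-HCl pH 8.0, 150 mM NaCl, 1 mM DTT, 0.05% Triton X-100. Final DMSO 0.2%, or 0.5% for AGK2/NAM. Fluorescence Ex 485/Em 535 nm every 5 min for 60 min at 37 °C. n = 3.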

[6] = molecular target: T2, NAD-dependent protein deacetylase sirtuin-1 (Homo sapiens); test: Inhibition of recombinant human C-terminal His6-tagged SIRT1 (Met1 to Ser747 residues) demyristoylase activity expressed in Escherichia coli at 1 uM using p53(Myr)-AMC as substrate measured after 3 hrs in presence of NAD+ and trypsin by fluorescence assay relative to control
Method in brief: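 SIRT1 at 14 nM final with 50 μM p53(Myr)-AMC and 500 μM NAD⁺ in Tris-HCl pH 8.0/NaCl/DTT/Triton buffer, 0.5% DMSO, 3 h at room temperature. Trypsin (100 nM final) plus nicotinamide (1 mM final) then added. Fluorescence Ex 355/Em 460 nm read every 5 min for 20 min at 37 °C. n = 3.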

[7] = molecular target: T3, NAD-dependent protein deacetylase sirtuin-3, mitochondrial (Homo sapiens); test: Inhibition of recombinant human SIRT3 (118 to 399 residues) demyristoylase activity expressed in Escherichia coli at 1 uM using p53(Myr)-AMC as substrate measured after 3 hrs in presence of NAD+ and trypsin by fluorescence assay relative to control
Method in brief: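 SIRT3 at 120 nM with 50 μM p53(Myr)-AMC and 500 μM NAD⁺ in Tris-HCl pH 8.0/NaCl/DTT/Triton buffer, 0.5% DMSO, 3 h at room temperature. Trypsin (100 nM) plus nicotinamide (1 mM) then added. Fluorescence Ex 355/Em 460 nm every 5 min for 20 min at 37 °C. n = 3.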

[8] = molecular target: T1, NAD-dependent protein deacetylase sirtuin-2 (Homo sapiens); test: Time-dependent inhibition of recombinant human SIRT2 defatty-acylase activity at 62.5 to 1000 nM using SFP3 as substrate measured at 5 mins interval for 60 mins in presence of NAD+ by fluorescence assay
HeLa = test: Cytotoxicity against human HeLa cells assessed as reduction in cell viability at 50 uM measured after 72 hrs by CCK8 assay; format: functional, cell-based
Method in brief: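 HeLa cells, 1.0 × 10⁴ per well on PLL-coated plates, grown overnight in DMEM with 10% FBS and penicillin/streptomycin, 37 °C, 5% CO₂. Compounds added in DMEM (2% DMSO stock), range 1.56–50 μM final, for 72 h. CCK-8 reagent then 2 h at 37 °C, absorbance read at 450 nm. DMSO control.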

[9] = molecular target: T1, NAD-dependent protein deacetylase sirtuin-2 (Homo sapiens); test: Inhibition of recombinant human SIRT2 demyristoylase activity using H4K16-Myr as substrate measured after 2 hrs in presence of NAD+ by HPLC analysis
Method in brief: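 H4K16-Myr at 100 μM with 500 μM NAD⁺ and 175 nM SIRT2 in Tris-HCl pH 8.0/NaCl/Triton buffer without DTT, 0.5% DMSO, 2 h at 37 °C. Inhibitors at 0.1–10 μM; AGK2 at 50 μM, NAM at 500 μM. Stopped with HCl/MeOH. Demyristoylated H4K16 product measured by HPLC at 280 nm. Percent inhibition, n = 3.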

[10] = molecular target: T1, NAD-dependent protein deacetylase sirtuin-2 (Homo sapiens); test: Inhibition of recombinant human SIRT2 deacylation activity using H4K16-Ac as substrate measured after 30 mins in presence of NAD+ by HPLC analysis
Method in brief: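 H4K16-Ac peptide at 100 μM with 500 μM NAD⁺ and 175 nM SIRT2 in Tris-HCl pH 8.0/NaCl/Triton buffer lacking DTT, 0.5% DMSO, 30 min at 37 °C. Inhibitors at 0.01–10 μM. Stopped with HCl in MeOH. Deacetylated product quantified by reversed-phase HPLC at 280 nm.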

Sequence of NAD-dependent protein deacylase sirtuin-6 (Homo sapiens) (Q8N6T7 whole entry, the tested form may be a part): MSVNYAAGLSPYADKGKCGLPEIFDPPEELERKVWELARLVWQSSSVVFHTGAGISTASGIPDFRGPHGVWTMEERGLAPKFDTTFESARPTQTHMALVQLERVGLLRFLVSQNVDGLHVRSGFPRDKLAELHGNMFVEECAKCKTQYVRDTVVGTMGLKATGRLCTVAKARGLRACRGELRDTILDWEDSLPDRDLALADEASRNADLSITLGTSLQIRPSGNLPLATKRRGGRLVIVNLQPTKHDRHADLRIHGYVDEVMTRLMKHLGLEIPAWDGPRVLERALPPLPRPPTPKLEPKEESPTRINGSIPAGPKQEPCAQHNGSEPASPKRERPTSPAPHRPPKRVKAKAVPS

Row | SMILES | inhibition [1] [%] | inhibition [2] [%] | inhibition [3] [%] | inhibition [4] [%] | inhibition [5] [%] | inhibition [6] [%] | inhibition [7] [%] | TDI [8] | inhibition [9] | inhibition [10] | Activity (HeLa)
1 | CC[C@H](C)[C@H](NC(=O)[C@H](CCCCNC(=O)Cc1ccc(/N=N/c2ccccc2)cc1)NC(=O)[C@@H](NC(C)=O)C(C)C)C(=O)N[C@@H](CCCCN)C(=O)N[C@@H](CCCCN)C(N)=O (Ac-VK(Phenylacetyl(4-E-phenylazo))IKK-NH2) | 0.64 |  |  |  |  |  |  |  |  |  | 
2 | Cc1cc(C)nc(SCC(=O)Nc2ncc(Cc3cccc4ccccc34)s2)n1 | -2.2 |  |  |  |  |  |  |  |  |  | 
3 | C[C@H](NC(=O)[C@H](CCCCNC(=O)Cc1ccc(/N=N/c2ccc(OCc3ccccc3)cc2)cc1)NC(=O)OCc1ccccc1)C(N)=O | -7.4 | 13 | 3.2 | 1.3 | -0.08 | 2.8 | 5.6 |  |  |  | 
4 | CCCCCCCCCCCCCC(=S)NCCCC[C@H](NC(=O)OCc1ccccc1)C(=O)Nc1ccccc1 | -3.3 |  |  | 0.81 | -0.9 | 2.7 | -1.2 |  |  |  | Active

The next lines start with results.

Row | inhibition [1] [%] | inhibition [2] [%] | inhibition [3] [%] | inhibition [4] [%] | inhibition [5] [%] | inhibition [6] [%] | inhibition [7] [%] | TDI [8] | inhibition [9] | inhibition [10] | SMILES | Activity (HeLa)
5 | 13 |  | 23 |  |  | 42 | 11 | inactive |  |  | CC[C@H](C)[C@H](NC(=O)[C@H](CCCNC(=N)N)NC(C)=O)C(=O)N[C@@H](CCCCNC(=O)CCc1ccc(/N=N/c2ccc(N(C)C)cc2)cc1)C(=O)N[C@@H](CCCNC(=N)N)C(=O)N[C@@H](Cc1ccc(O)cc1)C(N)=O (Ac-RIK(X3)RY-NH2) | 
6 | 3.1 |  |  | 16 |  | 32 | 58 |  |  |  | CC[C@H](C)[C@H](NC(=O)[C@H](CCCNC(=N)N)NC(C)=O)C(=O)N[C@@H](CCCCNC(=O)C(F)(F)F)C(=O)N[C@@H](CCCNC(=N)N)C(=O)N[C@@H](Cc1ccc(O)cc1)C(N)=O (Ac-RIK(Tfa)RY-NH2) | 
7 | 32 |  |  |  |  |  |  |  | Dose-dependent effect | Dose-dependent effect | CC[C@H](C)[C@H](NC(=O)[C@H](CCCNC(=N)N)NC(C)=O)C(=O)N[C@@H](CCCCNC(=O)Cc1ccc(/N=N/c2ccccc2)cc1)C(=O)N[C@@H](CCCNC(=N)N)C(=O)N[C@@H](Cc1ccc(O)cc1)C(N)=O (Ac-RIK(Phenylacetyl(4-E-phenylazo))RY-NH2) | inactive
